Laboratory results published in ChEMBL document CHEMBL4312005, “Optimization of pyrrolizine-based Schiff bases with 4-thiazolidinone motif: Design, synthesis and investigation of cytotoxicity and anti-inflammatory potency” (Eur J Med Chem, 2020).
pIC50: −log10 of the molar value.

Assays:
[1] = test system: A2780; assay: Antiproliferative activity against human A2780 cells assessed as reduction in cell growth incubated for 72 hrs by MTT assay; assay type: functional, cell-based; conditions: A2780, 72 h
In short: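 MTT assay on MCF-7, A2780, HT29 and normal MRC5 fibroblast lines (ATCC) grown in DMEM with 10% FBS. Cells exposed to compounds for 72 h, then reduced MTT read at 570 nm.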

[2] = test system: MCF7; assay: Cell cycle arrest in human MCF7 cells assessed as S phase accumulation at 5 uM incubated for 24 hrs by propidium iodide based flow cytometry (reference value: 17.3 to 28.5 %); assay type: functional
[3] = test system: MCF7; assay: Induction of apoptosis in human MCF7 cells assessed as late apoptotic cells at 10 uM incubated for 24 hrs by annexin V FITC and propidium iodide staining based flow cytometry (reference value: 0 to 2.5 %); assay type: functional
[4] = biological target: Vascular endothelial growth factor receptor 1 (Homo sapiens) (UniProt P17948); assay: Inhibition of recombinant human N-terminal GST-tagged FLT1 (784 to end residues) expressed in baculovirus infected Sf9 insect cells assessed as enzyme activity incubated for 15 mins by [gamma-33]ATP based scintillation counting method relative to control; design: scale not given: the % may be the effect or the level left
[5] = biological target: T1, Mitogen-activated protein kinase kinase kinase 5 (Homo sapiens) (UniProt Q99683); assay: Inhibition of recombinant human N-terminal GST-tagged ASK1 (649 to 946 residues) expressed in baculovirus infected Sf9 insect cells assessed as enzyme activity incubated for 15 mins by [gamma-33]ATP based scintillation counting method relative to control; design: scale not given: the % may be the effect or the level left
T1 sequence (whole entry): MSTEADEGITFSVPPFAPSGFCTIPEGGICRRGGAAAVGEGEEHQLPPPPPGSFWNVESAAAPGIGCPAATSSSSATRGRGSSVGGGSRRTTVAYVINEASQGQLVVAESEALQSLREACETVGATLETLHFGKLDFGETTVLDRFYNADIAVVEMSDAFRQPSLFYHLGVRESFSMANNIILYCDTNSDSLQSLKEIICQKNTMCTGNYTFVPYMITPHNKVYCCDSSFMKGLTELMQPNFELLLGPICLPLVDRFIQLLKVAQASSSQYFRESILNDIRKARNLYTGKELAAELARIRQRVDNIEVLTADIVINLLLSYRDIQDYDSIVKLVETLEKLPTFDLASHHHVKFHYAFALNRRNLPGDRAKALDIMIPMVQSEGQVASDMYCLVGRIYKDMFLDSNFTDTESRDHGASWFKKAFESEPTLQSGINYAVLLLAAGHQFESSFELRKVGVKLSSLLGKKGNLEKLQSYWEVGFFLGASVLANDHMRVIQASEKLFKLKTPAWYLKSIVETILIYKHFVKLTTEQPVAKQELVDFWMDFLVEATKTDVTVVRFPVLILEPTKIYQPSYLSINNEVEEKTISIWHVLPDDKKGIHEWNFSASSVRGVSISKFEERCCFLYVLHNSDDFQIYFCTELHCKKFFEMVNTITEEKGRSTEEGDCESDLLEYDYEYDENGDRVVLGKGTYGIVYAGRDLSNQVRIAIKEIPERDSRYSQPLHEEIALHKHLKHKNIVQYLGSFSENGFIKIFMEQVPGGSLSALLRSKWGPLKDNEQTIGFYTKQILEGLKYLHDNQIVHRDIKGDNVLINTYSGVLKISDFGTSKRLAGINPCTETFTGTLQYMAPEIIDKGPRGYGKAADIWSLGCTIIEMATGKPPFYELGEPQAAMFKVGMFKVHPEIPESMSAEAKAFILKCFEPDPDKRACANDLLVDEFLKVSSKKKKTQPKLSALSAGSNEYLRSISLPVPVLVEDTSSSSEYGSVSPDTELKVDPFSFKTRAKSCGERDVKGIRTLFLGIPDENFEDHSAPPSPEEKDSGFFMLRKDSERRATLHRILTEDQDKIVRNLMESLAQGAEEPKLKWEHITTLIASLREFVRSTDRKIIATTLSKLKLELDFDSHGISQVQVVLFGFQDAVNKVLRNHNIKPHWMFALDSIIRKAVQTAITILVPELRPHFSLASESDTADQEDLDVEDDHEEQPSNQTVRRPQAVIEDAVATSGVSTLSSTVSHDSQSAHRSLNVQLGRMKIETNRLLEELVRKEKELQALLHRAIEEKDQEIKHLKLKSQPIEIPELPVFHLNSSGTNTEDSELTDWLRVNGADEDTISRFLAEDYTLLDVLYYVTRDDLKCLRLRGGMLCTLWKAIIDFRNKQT

[6] = test system: MCF7; assay: Induction of apoptosis in human MCF7 cells assessed as viable cells at 5 uM incubated for 24 hrs by annexin V FITC and propidium iodide staining based flow cytometry (reference value: 76 to 95.9 %); assay type: functional; conditions: MCF7, 24 h, read-out: Activity
[7] = Selectivity index, ratio of IC50 for cytotoxicity against human MRC5 cells to IC50 for antiproliferative activity against human A2780 cells; conditions: MRC5 cells versus A2780 cells
[8] = test system: MCF7; assay: Cell cycle arrest in human MCF7 cells assessed as subG1 accumulation at 1 uM incubated for 24 hrs by propidium iodide based flow cytometry (reference value: 0.6 to 3 %); assay type: functional
[9] = biological target: T2, Serine/threonine-protein kinase Sgk1 (Homo sapiens) (UniProt O00141); assay: Inhibition of recombinant human N-terminal GST-tagged SGK1 (60 to end residues) expressed in baculovirus infected Sf9 insect cells assessed as enzyme activity incubated for 15 mins by [gamma-33]ATP based scintillation counting method relative to control; design: scale not given: the % may be the effect or the level left
T2 sequence (whole entry): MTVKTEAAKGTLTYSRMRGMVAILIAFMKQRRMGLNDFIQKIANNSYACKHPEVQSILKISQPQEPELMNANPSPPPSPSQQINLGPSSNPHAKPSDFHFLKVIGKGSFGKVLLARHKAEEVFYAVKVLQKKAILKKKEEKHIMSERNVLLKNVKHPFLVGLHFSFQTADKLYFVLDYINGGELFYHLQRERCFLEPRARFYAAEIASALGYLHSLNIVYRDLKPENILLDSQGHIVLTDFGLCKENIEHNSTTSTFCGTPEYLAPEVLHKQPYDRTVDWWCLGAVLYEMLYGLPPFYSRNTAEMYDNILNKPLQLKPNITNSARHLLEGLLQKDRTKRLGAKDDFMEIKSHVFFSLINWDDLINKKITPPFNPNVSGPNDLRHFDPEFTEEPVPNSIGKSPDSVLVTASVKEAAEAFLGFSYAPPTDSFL

[10] = test system: MCF7; assay: Cell cycle arrest in human MCF7 cells assessed as G1 accumulation at 5 uM incubated for 24 hrs by propidium iodide based flow cytometry (reference value: 49.6 to 55.1 %); assay type: functional
[11] = test system: MCF7; assay: Cell cycle arrest in human MCF7 cells assessed as G2/M phase accumulation at 1 uM incubated for 24 hrs by propidium iodide based flow cytometry (reference value: 17.2 to 26.8 %); assay type: functional
[12] = biological target: Prostaglandin G/H synthase 1 (Homo sapiens, UniProt P23219); assay: Inhibition of human COX1 using arachidonic acid as substrate incubated for 2 mins by ELISA method
[13] = test system: MCF7; assay: Cell cycle arrest in human MCF7 cells assessed as subG1 accumulation at 10 uM incubated for 24 hrs by propidium iodide based flow cytometry (reference value: 0.6 to 3 %); assay type: functional

Prostaglandin G/H synthase 1, sequence (P23219 whole entry): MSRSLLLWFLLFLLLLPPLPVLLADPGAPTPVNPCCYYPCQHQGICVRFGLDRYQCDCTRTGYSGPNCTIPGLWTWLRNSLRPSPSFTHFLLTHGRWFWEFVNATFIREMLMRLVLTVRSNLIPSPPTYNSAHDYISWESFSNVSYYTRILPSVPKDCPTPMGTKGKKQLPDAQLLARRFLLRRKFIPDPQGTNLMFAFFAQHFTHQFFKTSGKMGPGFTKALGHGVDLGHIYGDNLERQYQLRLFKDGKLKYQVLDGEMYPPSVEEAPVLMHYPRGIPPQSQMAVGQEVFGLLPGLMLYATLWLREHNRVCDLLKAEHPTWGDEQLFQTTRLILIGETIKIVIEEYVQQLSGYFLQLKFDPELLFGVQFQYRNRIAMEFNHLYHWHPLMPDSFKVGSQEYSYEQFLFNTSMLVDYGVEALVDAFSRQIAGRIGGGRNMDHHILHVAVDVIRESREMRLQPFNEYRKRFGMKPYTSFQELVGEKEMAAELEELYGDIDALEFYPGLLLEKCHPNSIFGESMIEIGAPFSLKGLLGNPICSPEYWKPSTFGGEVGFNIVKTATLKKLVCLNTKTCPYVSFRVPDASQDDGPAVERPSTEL
Vascular endothelial growth factor receptor 1 (Homo sapiens), sequence (P17948 whole entry, the tested form may be a part): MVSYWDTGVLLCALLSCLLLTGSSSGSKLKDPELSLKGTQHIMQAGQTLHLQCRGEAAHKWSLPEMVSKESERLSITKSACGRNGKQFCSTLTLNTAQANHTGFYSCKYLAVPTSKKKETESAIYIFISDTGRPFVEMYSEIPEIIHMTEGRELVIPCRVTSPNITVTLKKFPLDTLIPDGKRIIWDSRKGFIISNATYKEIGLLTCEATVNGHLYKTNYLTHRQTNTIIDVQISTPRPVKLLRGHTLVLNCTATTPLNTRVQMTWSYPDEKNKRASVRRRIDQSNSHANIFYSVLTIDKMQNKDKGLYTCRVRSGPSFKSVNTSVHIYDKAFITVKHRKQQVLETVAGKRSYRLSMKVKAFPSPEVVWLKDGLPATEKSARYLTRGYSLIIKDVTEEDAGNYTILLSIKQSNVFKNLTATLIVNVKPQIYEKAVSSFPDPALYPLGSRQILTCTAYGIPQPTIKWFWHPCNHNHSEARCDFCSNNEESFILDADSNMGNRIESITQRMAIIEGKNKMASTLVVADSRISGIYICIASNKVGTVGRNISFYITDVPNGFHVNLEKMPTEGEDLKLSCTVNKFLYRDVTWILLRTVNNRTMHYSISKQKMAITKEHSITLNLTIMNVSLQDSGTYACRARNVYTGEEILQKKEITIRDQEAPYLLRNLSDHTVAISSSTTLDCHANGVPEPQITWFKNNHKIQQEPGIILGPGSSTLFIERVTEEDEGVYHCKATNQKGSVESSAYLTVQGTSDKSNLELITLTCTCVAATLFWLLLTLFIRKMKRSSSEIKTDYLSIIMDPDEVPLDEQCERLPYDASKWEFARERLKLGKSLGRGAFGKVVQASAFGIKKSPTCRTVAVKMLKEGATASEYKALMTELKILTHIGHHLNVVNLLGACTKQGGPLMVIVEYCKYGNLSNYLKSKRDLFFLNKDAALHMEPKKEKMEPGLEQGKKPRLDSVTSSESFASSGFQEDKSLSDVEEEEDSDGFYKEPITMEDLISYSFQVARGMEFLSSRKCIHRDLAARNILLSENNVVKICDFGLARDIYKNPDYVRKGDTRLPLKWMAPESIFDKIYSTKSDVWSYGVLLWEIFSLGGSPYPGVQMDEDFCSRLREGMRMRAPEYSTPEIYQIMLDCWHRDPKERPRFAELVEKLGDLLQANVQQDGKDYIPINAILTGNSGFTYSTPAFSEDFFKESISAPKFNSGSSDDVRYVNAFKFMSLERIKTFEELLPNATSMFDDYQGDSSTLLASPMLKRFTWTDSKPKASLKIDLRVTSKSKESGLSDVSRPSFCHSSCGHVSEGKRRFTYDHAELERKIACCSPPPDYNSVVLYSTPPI

pIC50 [1]	Activity [4]	Activity [5]	Activity [9]	pIC50 [12]	Structure (SMILES)	Activity [2]	Activity [3]	viability at 5 µM [6]	selectivity ratio [7]	Activity [8]	Activity [10]	Activity [11]	Activity [13]
6.66	32%	-3%	8%	4.36	CCC1SCC(=O)N1c1c(C#N)c2n(c1C(=O)Nc1ccccc1)CCC2 (centres undefined)	17.8%	10.3%	77.8%	3 to 15	2.4%	59.4%	15.6%	8.9%
4.81	18%	-14%	-14%	< 4.00	CC/C=N/c1c(C#N)c2n(c1C(=O)Nc1ccccc1)CCC2								
	-10%	5%	3%		Cc1ccc(NC(=O)c2ccc(CN3CCN(C)CC3)cc2)cc1Nc1nccc(-c2cccnc2)n1								
6.28	1%	26%	7%	< 4.00	CC(C)C/C=N/c1c(C#N)c2n(c1C(=O)Nc1ccc(Br)cc1)CCC2	55.1%	12.2%	58.9%	39 to 258	1%	30.2%	12.4%	0.7%
